Tests used:
[1] = target: Toll-like receptor 1/2 (Mus musculus) (UniProt Q9QUN7+Q9EPQ1); assay: Agonist activity at TLR1/TLR2 in wild type C57BL/6J mouse macrophages assessed as stimulation of TNF alpha release measured for 4 hrs by ELISA based assay relative to diprovocim-1; type: cell-based; design: Activity: concentration or dose not given beside the values; conditions: Macrophage, filed as agonist
How it was run: (§1)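 Thioglycolate-elicited peritoneal macrophages from wild type C57BL/6J mice, harvested by PBS lavage 4 d after i.p. 4% thioglycolate. Cultured in DMEM/10% FBS at 37 °C, 5% CO2, seeded at 1 × 10⁵ cells/well and exposed to graded compound concentrations for 4 h, with final DMSO ≤0.5% held constant. LPS served as positive control. Supernatant mouse TNF-α was read by ELISA. EC50 from duplicate means.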

Toll-like receptor 1/2 [2] = target: T1, Toll-like receptor 1/2 (Homo sapiens, UniProt O60603+Q15399); assay: Agonist activity at TLR1/TLR2 in human THP-1 derived macrophages assessed as stimulation of TNF alpha release measured for 4 hrs by ELISA based assay; type: cell-based
How it was run: (§2)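 THP-1 cells differentiated with 100 nM PMA in RPMI/10% FBS for 24 h, washed, then rested 24 h in fresh medium. Seeded at 0.5 × 10⁵ cells/well and exposed to graded compound concentrations for 4 h, with final DMSO held at 0.1%. LPS served as positive control and DMSO as negative control. Supernatant human TNF-α was read by ELISA. EC50 from duplicate means.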

Toll-like receptor 1/2 [3] = target: Toll-like receptor 1/2 (Mus musculus, UniProt Q9EPQ1+Q9QUN7); assay: Agonist activity at TLR1/TLR2 in wild type C57BL/6J mouse macrophages assessed as stimulation of TNF alpha release measured for 4 hrs by ELISA based assay; type: cell-based, Macrophage; how it was run: as §1
Toll-like receptor 1/2 [4] = target: T1, Toll-like receptor 1/2; assay: Agonist activity at TLR1/TLR2 in human THP-1 derived macrophages assessed as stimulation of TNF alpha release measured for 4 hrs by ELISA based assay relative to diprovocim-1; type: cell-based; design: Activity: concentration or dose not given beside the values; how it was run: as §2

T1 sequence (O60603 whole entry): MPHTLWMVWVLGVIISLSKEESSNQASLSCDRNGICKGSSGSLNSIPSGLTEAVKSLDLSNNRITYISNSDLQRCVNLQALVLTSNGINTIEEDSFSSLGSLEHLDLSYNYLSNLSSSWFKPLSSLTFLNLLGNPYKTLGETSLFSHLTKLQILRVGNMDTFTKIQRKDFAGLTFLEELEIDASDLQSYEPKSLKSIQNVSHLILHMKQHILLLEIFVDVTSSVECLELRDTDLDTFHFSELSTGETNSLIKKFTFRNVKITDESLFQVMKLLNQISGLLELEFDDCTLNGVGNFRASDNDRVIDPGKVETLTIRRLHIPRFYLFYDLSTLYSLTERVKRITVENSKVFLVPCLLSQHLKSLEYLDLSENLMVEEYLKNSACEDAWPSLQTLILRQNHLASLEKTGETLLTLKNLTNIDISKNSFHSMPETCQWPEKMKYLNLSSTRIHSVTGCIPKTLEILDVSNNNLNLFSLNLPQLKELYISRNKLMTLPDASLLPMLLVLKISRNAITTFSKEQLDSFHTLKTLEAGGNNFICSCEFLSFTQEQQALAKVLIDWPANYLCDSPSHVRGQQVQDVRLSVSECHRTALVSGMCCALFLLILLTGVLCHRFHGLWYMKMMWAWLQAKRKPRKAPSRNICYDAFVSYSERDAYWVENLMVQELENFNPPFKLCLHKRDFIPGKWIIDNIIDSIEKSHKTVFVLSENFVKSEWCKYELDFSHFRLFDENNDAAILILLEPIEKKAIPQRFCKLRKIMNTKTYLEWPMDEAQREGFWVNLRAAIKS
T1 sequence (Q15399 whole entry): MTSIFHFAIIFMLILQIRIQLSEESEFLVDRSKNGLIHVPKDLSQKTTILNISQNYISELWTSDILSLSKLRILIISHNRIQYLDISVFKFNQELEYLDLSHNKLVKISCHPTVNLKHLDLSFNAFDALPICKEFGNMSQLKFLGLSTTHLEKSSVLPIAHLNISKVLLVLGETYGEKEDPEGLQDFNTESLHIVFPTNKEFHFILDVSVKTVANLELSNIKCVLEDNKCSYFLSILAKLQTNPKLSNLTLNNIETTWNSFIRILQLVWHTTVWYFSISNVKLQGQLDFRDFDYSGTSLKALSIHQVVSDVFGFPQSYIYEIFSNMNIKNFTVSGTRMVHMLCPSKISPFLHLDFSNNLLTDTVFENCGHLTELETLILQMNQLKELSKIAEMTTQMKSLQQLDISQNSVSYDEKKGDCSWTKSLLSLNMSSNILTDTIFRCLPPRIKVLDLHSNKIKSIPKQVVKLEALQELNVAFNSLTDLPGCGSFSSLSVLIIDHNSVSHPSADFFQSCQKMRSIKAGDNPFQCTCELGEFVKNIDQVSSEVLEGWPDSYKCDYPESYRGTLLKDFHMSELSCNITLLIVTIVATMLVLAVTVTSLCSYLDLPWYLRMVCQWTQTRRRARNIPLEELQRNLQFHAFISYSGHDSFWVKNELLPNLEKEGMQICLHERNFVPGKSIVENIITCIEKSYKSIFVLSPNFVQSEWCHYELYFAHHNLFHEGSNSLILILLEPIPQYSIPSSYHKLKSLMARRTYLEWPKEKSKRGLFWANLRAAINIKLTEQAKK
Sequence of Toll-like receptor 1/2 (Mus musculus, UniProt Q9EPQ1+Q9QUN7) (Q9QUN7 whole entry): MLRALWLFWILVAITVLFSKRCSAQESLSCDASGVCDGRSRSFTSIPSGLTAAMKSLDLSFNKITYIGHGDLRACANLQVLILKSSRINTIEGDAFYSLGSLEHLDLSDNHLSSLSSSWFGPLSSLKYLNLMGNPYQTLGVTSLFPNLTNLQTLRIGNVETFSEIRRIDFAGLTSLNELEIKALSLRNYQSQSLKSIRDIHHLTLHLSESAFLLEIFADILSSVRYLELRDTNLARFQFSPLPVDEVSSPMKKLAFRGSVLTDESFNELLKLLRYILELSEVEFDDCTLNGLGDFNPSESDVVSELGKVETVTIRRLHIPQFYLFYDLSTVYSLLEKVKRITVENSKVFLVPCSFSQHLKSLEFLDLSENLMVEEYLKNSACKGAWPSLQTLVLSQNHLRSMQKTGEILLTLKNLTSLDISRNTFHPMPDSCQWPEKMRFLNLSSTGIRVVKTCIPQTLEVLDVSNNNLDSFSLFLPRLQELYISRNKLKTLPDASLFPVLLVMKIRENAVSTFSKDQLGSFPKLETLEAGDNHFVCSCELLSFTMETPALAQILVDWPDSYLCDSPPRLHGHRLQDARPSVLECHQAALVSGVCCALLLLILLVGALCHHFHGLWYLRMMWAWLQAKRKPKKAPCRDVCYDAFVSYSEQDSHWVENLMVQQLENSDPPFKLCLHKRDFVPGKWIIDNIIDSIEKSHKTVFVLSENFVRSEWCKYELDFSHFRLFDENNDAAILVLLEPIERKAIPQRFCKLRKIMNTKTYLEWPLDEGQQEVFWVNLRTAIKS
Sequence of Toll-like receptor 1/2 (Mus musculus, UniProt Q9EPQ1+Q9QUN7) (Q9EPQ1 whole entry): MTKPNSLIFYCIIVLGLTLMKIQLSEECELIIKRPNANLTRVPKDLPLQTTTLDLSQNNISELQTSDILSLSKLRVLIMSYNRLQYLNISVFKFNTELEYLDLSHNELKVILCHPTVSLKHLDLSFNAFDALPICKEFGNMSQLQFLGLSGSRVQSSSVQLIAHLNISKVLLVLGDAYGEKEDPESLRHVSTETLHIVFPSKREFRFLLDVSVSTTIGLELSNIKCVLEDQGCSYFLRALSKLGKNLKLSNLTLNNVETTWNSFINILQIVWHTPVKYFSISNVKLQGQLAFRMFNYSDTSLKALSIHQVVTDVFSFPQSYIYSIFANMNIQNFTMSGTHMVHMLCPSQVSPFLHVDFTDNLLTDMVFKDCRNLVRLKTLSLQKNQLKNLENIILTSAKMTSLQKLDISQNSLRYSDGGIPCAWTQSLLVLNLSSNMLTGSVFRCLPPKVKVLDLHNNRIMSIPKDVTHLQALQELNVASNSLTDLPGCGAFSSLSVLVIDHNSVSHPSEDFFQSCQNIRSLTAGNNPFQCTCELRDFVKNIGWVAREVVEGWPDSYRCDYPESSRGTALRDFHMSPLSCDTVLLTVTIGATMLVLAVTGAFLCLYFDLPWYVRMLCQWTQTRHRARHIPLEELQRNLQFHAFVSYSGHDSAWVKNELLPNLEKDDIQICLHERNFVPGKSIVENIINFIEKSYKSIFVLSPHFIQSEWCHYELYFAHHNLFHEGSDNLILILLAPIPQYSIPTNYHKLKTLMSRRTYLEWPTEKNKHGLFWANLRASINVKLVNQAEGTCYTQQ

| Emax [1] [%] | EC50 (Toll-like receptor 1/2 [2]) [nM] | EC50 (Toll-like receptor 1/2 [3]) [nM] | Emax (Toll-like receptor 1/2 [4]; filed as agonist) [%] | Activity (Toll-like receptor 1/2 [4]; filed as agonist) [%] | Activity [1] [%] | Activity (Toll-like receptor 1/2 [4]) [%] | SMILES |
| --- | --- | --- | --- | --- | --- | --- | --- |
| 100 | 0.1 | 1.1 | 150 | – | – | – | CCCCCCCCCCCCCCNC(=O)[C@@H]1CN(C(=O)c2ccc(C(=O)N3C[C@@H](C(=O)N[C@H]4C[C@@H]4c4ccccc4)[C@H](C(=O)N[C@H]4C[C@@H]4c4ccccc4)C3)cc2)C[C@H]1C(=O)N[C@H]1C[C@@H]1c1ccccc1 |
| 100 | 0.1 | 2.1 | 110 | – | – | – | CCCCCCCCCCCCNC(=O)[C@@H]1CN(C(=O)c2ccc(C(=O)N3C[C@@H](C(=O)N[C@H]4C[C@@H]4c4ccccc4)[C@H](C(=O)N[C@H]4C[C@@H]4c4ccccc4)C3)cc2)C[C@H]1C(=O)N[C@H]1C[C@@H]1c1ccccc1 |
| 150 | 0.25 | 80 | 100 | – | – | – | CCCCCCNC(=O)[C@@H]1CN(C(=O)c2ccc(C(=O)N3C[C@@H](C(=O)N[C@H]4C[C@@H]4c4ccccc4)[C@H](C(=O)N[C@H]4C[C@@H]4c4ccccc4)C3)cc2)C[C@H]1C(=O)N[C@H]1C[C@@H]1c1ccccc1 |
| – | 200 | > 5000 | – | 110 | – | – | O=C(O)[C@@H]1CN(C(=O)c2ccc(C(=O)N3C[C@@H](C(=O)N[C@H]4C[C@@H]4c4ccccc4)[C@H](C(=O)N[C@H]4C[C@@H]4c4ccccc4)C3)cc2)C[C@H]1C(=O)N[C@H]1C[C@@H]1c1ccccc1 |
| – | – | > 500 | – | 110 | – | – | COC(=O)CCOCCOCCOCCNC(=O)[C@@H]1CN(C(=O)c2ccc(C(=O)N3C[C@@H](C(=O)N[C@H]4C[C@@H]4c4ccccc4)[C@H](C(=O)N[C@H]4C[C@@H]4c4ccccc4)C3)cc2)C[C@H]1C(=O)N[C@H]1C[C@@H]1c1ccccc1 |
| 240 | 0.33 | 540 | 100 | – | – | – | CCCCCCCCNC(=O)[C@@H]1CN(C(=O)c2ccc(C(=O)N3C[C@@H](C(=O)N[C@H]4C[C@@H]4c4ccccc4)[C@H](C(=O)N[C@H]4C[C@@H]4c4ccccc4)C3)cc2)C[C@H]1C(=O)N[C@H]1C[C@@H]1c1ccccc1 |
| 150 | 2 | 30 | 120 | – | – | – | CCCCNC(=O)[C@@H]1CN(C(=O)c2ccc(C(=O)N3C[C@@H](C(=O)N[C@H]4C[C@@H]4c4ccccc4)[C@H](C(=O)N[C@H]4C[C@@H]4c4ccccc4)C3)cc2)C[C@H]1C(=O)N[C@H]1C[C@@H]1c1ccccc1 |
| – | 0.2 | – | – | 100 | 100 | – | COC(=O)CCCCCCCCCCCNC(=O)[C@@H]1CN(C(=O)c2ccc(C(=O)N3C[C@@H](C(=O)N[C@H]4C[C@@H]4c4ccccc4)[C@H](C(=O)N[C@H]4C[C@@H]4c4ccccc4)C3)cc2)C[C@H]1C(=O)N[C@H]1C[C@@H]1c1ccccc1 |
| 260 | 0.1 | 650 | 100 | – | – | – | CCCCCCCCCCNC(=O)[C@@H]1CN(C(=O)c2ccc(C(=O)N3C[C@@H](C(=O)N[C@H]4C[C@@H]4c4ccccc4)[C@H](C(=O)N[C@H]4C[C@@H]4c4ccccc4)C3)cc2)C[C@H]1C(=O)N[C@H]1C[C@@H]1c1ccccc1 |
| 130 | 17 | 360 | 90 | – | – | – | CCNC(=O)[C@@H]1CN(C(=O)c2ccc(C(=O)N3C[C@@H](C(=O)N[C@H]4C[C@@H]4c4ccccc4)[C@H](C(=O)N[C@H]4C[C@@H]4c4ccccc4)C3)cc2)C[C@H]1C(=O)N[C@H]1C[C@@H]1c1ccccc1 |
| – | 0.37 | 17 | – | – | – | – | COC(=O)CCCCCCCCCNC(=O)[C@@H]1CN(C(=O)c2ccc(C(=O)N3C[C@@H](C(=O)N[C@H]4C[C@@H]4c4ccccc4)[C@H](C(=O)N[C@H]4C[C@@H]4c4ccccc4)C3)cc2)C[C@H]1C(=O)N[C@H]1C[C@@H]1c1ccccc1 |
| 75 | 0.5 | 2.6 | 110 | – | – | – | CCCCCCCCCCCCCCCCNC(=O)[C@@H]1CN(C(=O)c2ccc(C(=O)N3C[C@@H](C(=O)N[C@H]4C[C@@H]4c4ccccc4)[C@H](C(=O)N[C@H]4C[C@@H]4c4ccccc4)C3)cc2)C[C@H]1C(=O)N[C@H]1C[C@@H]1c1ccccc1 |
| – | – | – | – | – | 150 | < 50 | CC(C)(C)Oc1ccc(C(=O)OCCCCCCCCCCCCNC(=O)[C@@H]2CN(C(=O)c3ccc(C(=O)N4C[C@@H](C(=O)N[C@H]5C[C@@H]5c5ccccc5)[C@H](C(=O)N[C@H]5C[C@@H]5c5ccccc5)C4)cc3)C[C@H]2C(=O)N[C@H]2C[C@@H]2c2ccccc2)cc1 |
| – | – | – | – | 90 | 100 | – | CC(C)(C)OC(=O)N1CCC[C@H]1C(=O)OCCCCCCCCCCCCNC(=O)[C@@H]1CN(C(=O)c2ccc(C(=O)N3C[C@@H](C(=O)N[C@H]4C[C@@H]4c4ccccc4)[C@H](C(=O)N[C@H]4C[C@@H]4c4ccccc4)C3)cc2)C[C@H]1C(=O)N[C@H]1C[C@@H]1c1ccccc1 |
| – | – | – | – | – | 110 | 30 | C#CCOCC(=O)OCCCCCCCCCCCCNC(=O)[C@@H]1CN(C(=O)c2ccc(C(=O)N3C[C@@H](C(=O)N[C@H]4C[C@@H]4c4ccccc4)[C@H](C(=O)N[C@H]4C[C@@H]4c4ccccc4)C3)cc2)C[C@H]1C(=O)N[C@H]1C[C@@H]1c1ccccc1 |
| – | – | – | – | 100 | 150 | – | CSCC[C@H](NC(=O)OC(C)(C)C)C(=O)OCCCCCCCCCCCCNC(=O)[C@@H]1CN(C(=O)c2ccc(C(=O)N3C[C@@H](C(=O)N[C@H]4C[C@@H]4c4ccccc4)[C@H](C(=O)N[C@H]4C[C@@H]4c4ccccc4)C3)cc2)C[C@H]1C(=O)N[C@H]1C[C@@H]1c1ccccc1 |
| – | 3.8 | 240 | – | – | – | – | COC(=O)CCCCCCCNC(=O)[C@@H]1CN(C(=O)c2ccc(C(=O)N3C[C@@H](C(=O)N[C@H]4C[C@@H]4c4ccccc4)[C@H](C(=O)N[C@H]4C[C@@H]4c4ccccc4)C3)cc2)C[C@H]1C(=O)N[C@H]1C[C@@H]1c1ccccc1 |
| – | – | – | – | 90 | 380 | – | O=C(NCCCCCCCCc1ccc(O)cc1)[C@@H]1CN(C(=O)c2ccc(C(=O)N3C[C@@H](C(=O)N[C@H]4C[C@@H]4c4ccccc4)[C@H](C(=O)N[C@H]4C[C@@H]4c4ccccc4)C3)cc2)C[C@H]1C(=O)N[C@H]1C[C@@H]1c1ccccc1 |
| – | – | – | – | 90 | 110 | – | O=C(NCCCCCCCCCCCCO)[C@@H]1CN(C(=O)c2ccc(C(=O)N3C[C@@H](C(=O)N[C@H]4C[C@@H]4c4ccccc4)[C@H](C(=O)N[C@H]4C[C@@H]4c4ccccc4)C3)cc2)C[C@H]1C(=O)N[C@H]1C[C@@H]1c1ccccc1 |
| – | 0.5 | 50 | – | – | – | – | O=C(NCCCCCCCCCCO)[C@@H]1CN(C(=O)c2ccc(C(=O)N3C[C@@H](C(=O)N[C@H]4C[C@@H]4c4ccccc4)[C@H](C(=O)N[C@H]4C[C@@H]4c4ccccc4)C3)cc2)C[C@H]1C(=O)N[C@H]1C[C@@H]1c1ccccc1 |
| – | – | – | – | 100 | 230 | – | CC(C)(C)OCC(=O)OCCCCCCCCCCCCNC(=O)[C@@H]1CN(C(=O)c2ccc(C(=O)N3C[C@@H](C(=O)N[C@H]4C[C@@H]4c4ccccc4)[C@H](C(=O)N[C@H]4C[C@@H]4c4ccccc4)C3)cc2)C[C@H]1C(=O)N[C@H]1C[C@@H]1c1ccccc1 |
| – | – | – | – | 100 | 370 | – | CC(C)(C)OC(=O)N[C@@H](COCc1ccccc1)C(=O)OCCCCCCCCCCCCNC(=O)[C@@H]1CN(C(=O)c2ccc(C(=O)N3C[C@@H](C(=O)N[C@H]4C[C@@H]4c4ccccc4)[C@H](C(=O)N[C@H]4C[C@@H]4c4ccccc4)C3)cc2)C[C@H]1C(=O)N[C@H]1C[C@@H]1c1ccccc1 |
| – | – | – | – | 90 | 90 | – | COC(=O)CNC(=O)OCCCCCCCCCCCCNC(=O)[C@@H]1CN(C(=O)c2ccc(C(=O)N3C[C@@H](C(=O)N[C@H]4C[C@@H]4c4ccccc4)[C@H](C(=O)N[C@H]4C[C@@H]4c4ccccc4)C3)cc2)C[C@H]1C(=O)N[C@H]1C[C@@H]1c1ccccc1 |
| – | – | – | – | 40 | 100 | – | C#CCN(C)CC(=O)OCCCCCCCCCCCCNC(=O)[C@@H]1CN(C(=O)c2ccc(C(=O)N3C[C@@H](C(=O)N[C@H]4C[C@@H]4c4ccccc4)[C@H](C(=O)N[C@H]4C[C@@H]4c4ccccc4)C3)cc2)C[C@H]1C(=O)N[C@H]1C[C@@H]1c1ccccc1 |
| – | – | 500 | – | – | – | – | CC(C)(C)OC(=O)CCOCCOCCOCCNC(=O)[C@@H]1CN(C(=O)c2ccc(C(=O)N3C[C@@H](C(=O)N[C@H]4C[C@@H]4c4ccccc4)[C@H](C(=O)N[C@H]4C[C@@H]4c4ccccc4)C3)cc2)C[C@H]1C(=O)N[C@H]1C[C@@H]1c1ccccc1 |
| – | – | – | – | 100 | 170 | – | O=C(CNC(=O)OCC1c2ccccc2-c2ccccc21)OCCCCCCCCCCCCNC(=O)[C@@H]1CN(C(=O)c2ccc(C(=O)N3C[C@@H](C(=O)N[C@H]4C[C@@H]4c4ccccc4)[C@H](C(=O)N[C@H]4C[C@@H]4c4ccccc4)C3)cc2)C[C@H]1C(=O)N[C@H]1C[C@@H]1c1ccccc1 |

From ChEMBL document CHEMBL5143728, “Next-Generation Diprovocims with Potent Human and Murine TLR1/TLR2 Agonist Activity That Activate the Innate and Adaptive Immune Response” (J Med Chem, 2022)
